Screens as filed in PubChem BioAssay.
CHRM4 agonist: CHRM4 agonism in calcium assay. actives 0.14% (n = 360,000). activation, % at 3 µM. P08173. CHO-K1 hM4/Gqi5, Fluo-8 calcium fluorescence; vehicle 0%, full acetylcholine response 100%. AID 624127;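 active means activation above the run mean over all test wells plus 3 SD, cut at about 32% in these data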;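 further: peak over basal fluorescence ratio per well then scaled between controls; 0% = DMSO wells and 100% = acetylcholine at EC100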
M5 antag: blocks acetylcholine activation of human M5 receptor; actives 0.59% (n = 360,000); P08912; AID 624040; inhibition, % at 3 µM; CHO-hM5 cells, Fluo-8 calcium fluorescence, ACh EC80;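 active means inhibition above a per-plate cutoff, the mean of that plate's test compounds plus 3 SD, cut at about 27% in these data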;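 further: 0% = acetylcholine EC80 with DMSO and 100% = DMSO without agonist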
Target sequence (P08912 whole entry, looked up): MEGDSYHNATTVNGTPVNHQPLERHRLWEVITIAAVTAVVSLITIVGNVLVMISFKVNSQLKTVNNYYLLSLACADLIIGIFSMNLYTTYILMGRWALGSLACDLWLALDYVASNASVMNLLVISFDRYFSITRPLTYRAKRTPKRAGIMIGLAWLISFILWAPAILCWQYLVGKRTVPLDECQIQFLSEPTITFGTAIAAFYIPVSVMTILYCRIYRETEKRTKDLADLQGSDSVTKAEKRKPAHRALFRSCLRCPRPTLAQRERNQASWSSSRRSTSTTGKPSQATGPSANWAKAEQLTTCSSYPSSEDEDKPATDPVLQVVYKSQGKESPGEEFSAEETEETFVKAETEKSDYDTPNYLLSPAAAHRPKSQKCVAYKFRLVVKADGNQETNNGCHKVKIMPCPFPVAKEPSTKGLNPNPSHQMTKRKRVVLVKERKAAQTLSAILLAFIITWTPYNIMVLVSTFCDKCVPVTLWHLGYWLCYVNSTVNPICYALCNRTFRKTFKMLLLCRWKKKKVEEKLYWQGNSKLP
M4 antag: antagonists of human muscarinic M4 receptor (CHRM4); P08173; CHO-hM4 cells, ACh EC80, Fluo-8 calcium fluorescence; inhibition, % at 3 µM; actives 0.73% (n = 360,000); AID 624125;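 active means inhibition above its plate's cutoff, the mean inhibition of sample wells plus 3 SD, cut at about 27% in these data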;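 further: 0% = acetylcholine EC80 with DMSO and 100% = DMSO without agonist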
M5 ag: agonists of human muscarinic M5 receptor (CHRM5); activation, % at 3 µM; P08912; CHO-K1 hM5 cells, Fluo-8 calcium fluorescence; 0% DMSO wells, 100% maximal acetylcholine response; actives 0.19% (n = 360,000);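 active means activation above the run's mean over test compounds plus 3 SD, cut at about 23% in these data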;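 further: signal is peak over basal fluorescence ratio across the kinetic read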
CHRM4 PAM: CHRM4 positive allosteric modulation | actives 0.4% (n = 360,000) | AID 624126 | P08173 | activation, % at 3 µM | CHO-K1 hM4/Gqi5, Fluo-8 calcium fluorescence, ACh EC20; 0% = ACh EC20, 100% = maximal ACh;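 active means activation above its plate's cutoff, the mean activation of sample wells plus 3 SD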
M5 PAM: CHRM5 positive allosteric modulation | P08912 | CHO-K1 hM5, Fluo-8 calcium, ACh EC20 PAM; 0% = ACh EC20, 100% = ACh EC100 | activation, % at 3 µM | actives 0.3% (n = 360,000);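 active means activation above the run cutoff, the mean activation of all test compounds plus 3 SD, cut at about 18% in these data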
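Measured by: Fluo-8 calcium fluorescence; material: human M5 receptor in CHO-K1 cells; schedule: Post-acetylcholine fluorescence recording 140 s; benchmarks: low control EC20 acetylcholine (0%), high control EC100 acetylcholine (100%); read-out: Max/basal fluorescence ratio as % of EC20–EC100 ACh window; compound: single dose, 3 µM nominal final test concentration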
Active calls of the source: *. Sampled rows, rich in hits. Any-hit rate of the full collection: about 1.9%.

SMILES	CHRM4 agonist	M5 antag	M4 antag	M5 ag	CHRM4 PAM	M5 PAM
Cc1ccccc1C(=O)c1cccn1CC(=O)NCCCN1CCc2ccccc2C1	1.3	4.9	2.0	-4.9	-5.3	8.5
N=C1/C(=C\c2coc3ccccc3c2=O)C(=O)N=C2SC=CN12	106.8*	34.1*	37.8*	108.9*	-43.4	-33.5
Cc1ccc(S(=O)(=O)N2[C@H](CC(=O)OCc3ccccc3)OC[C@@H]2C(C)C)cc1	3.3	2.5	-2.0	-2.1	-5.6	-13.0
CCOC(=O)c1cc(C)n(CCc2ccccc2)c1C	-1.8	-7.2	-6.3	-6.3	-2.2	6.4
C=C(CN(C)C)C(=O)c1ccc2c(c1)OCO2	0.1	18.1	7.0	-2.8	-3.3	-3.7
CN1CCC(=NNC(=O)CN(c2ccccc2)S(=O)(=O)c2ccccc2)CC1	13.9	18.3	-7.0	-3.9	-1.3	-0.9
COc1cc(-c2coc3c(C(=O)NCc4ccc(OC)c(OC)c4)cccc23)ccc1O	22.9	15.1	5.5	10.0	-8.8	-16.1
CCOC(=O)c1[nH]ncc1CN1CCCC(C(=O)c2cccc(OC(C)C)c2)C1 (stereo not drawn)	0.3	4.9	8.8	-3.6	-4.2	0.6
CN(CC(=O)Nc1ccc(F)cc1)C(=O)Cn1cnc2ccc([N+](=O)[O-])cc2c1=O	0.8	8.3	3.4	3.5	-3.5	-3.2
O=C(Nc1ccc(N2CCOCC2)c(S(=O)(=O)Nc2ccccc2Cl)c1)c1ccccc1	12.4	13.0	11.9	-4.7	-8.9	-23.8
CCC(C)(C)n1nnnc1C(c1ccc(Cl)cc1)N1CCN(C)CC1 (stereo not drawn)	1.0	-12.7	1.4	-5.2	20.5*	-2.0
CN(c1ccccc1)S(=O)(=O)c1ccc(NC(=O)c2nc(S(C)(=O)=O)ncc2Cl)cc1	20.7	31.4*	78.2*	2.3	-13.8	-11.7
COc1ccc(-c2csc(N(CCCN(C)C)C(=O)c3ccccc3F)n2)cc1	5.1	-5.2	2.6	-6.0	4.3	-1.9
COC(=O)c1ccc(COC(=O)c2ccc(C)c(S(=O)(=O)N3CCCCC3)c2)cc1	-0.1	10.8	-6.9	-3.9	-0.9	-10.8
N#CCCN1CCCc2cc(N=Nc3ccc(C(F)(F)F)cc3)ccc21	0.7	-2.9	7.0	-2.8	1.6	20.0*
CC1CN(c2ccc(Oc3ccccc3)cc2)c2nc3c(c(=O)[nH]c(=O)n3C)n2C1 (stereo not drawn)	1.1	-1.8	-10.6	-0.8	16.7*	9.6
Cc1ccc(C(C)n2cc(C(=O)NCc3cccnc3)nn2)cc1 (stereo not drawn)	3.2	-5.6	-5.8	5.5	11.2	18.4*
O=C(NNC(=O)c1cc2cc3ccccc3nc2s1)c1cccc(Cl)c1	1.2	5.4	2.6	-2.2	29.8*	13.4
Cc1nc(-c2ccccc2)sc1C1(C)CC(c2ccc(OC(F)(F)F)cc2)=NO1 (stereo not drawn)	1.4	-3.7	-23.2	1.3	6.6	18.1*
Cc1ccccc1N1CCN(CCCN2C(=O)CC(=C(c3ccccc3)c3ccccc3)C2=O)CC1	-3.0	-0.6	38.3*	-8.9	-17.1	-14.1
O=[N+]([O-])c1ccc(N2CCOCC2)cc1O	0.9	-3.7	1.4	3.7	-5.3	13.2
C=CCC(CC=C)(NC(=O)c1ccccc1C)c1ccccc1	-0.3	-6.1	-20.0	-3.0	6.7	41.0*
COc1cc(N=C2C(=O)N3c4c(cccc42)C(C)=CC3(C)C)cc(OC)c1	2.2	-10.7	-17.2	26.8*	9.6	4.3
CN1CCN(c2ncccc2S(=O)(=O)N2CCCCC2)CC1	0.3	98.6*	69.4*	-11.2	-13.5	-15.3
CN1CCC(C2(O)c3ccccc3CCc3ccccc32)CC1	1.0	37.4*	51.7*	-5.6	-37.0	-17.7
SMILES	CHRM4 agonist	M5 antag	M4 antag	M5 ag	CHRM4 PAM	M5 PAM
CS(=O)(=O)c1ccc(C(=O)N2CCN(S(=O)(=O)c3ccc(C4CCCCC4)cc3)CC2)cc1	-0.4	7.6	-2.3	-3.1	5.9	-3.7
COc1cc(C2CC(=O)NC3=C2C(=O)CC(C)(C)C3)cc(OC)c1O (stereo not drawn)	0.4	27.2*	5.7	-0.6	0.0	8.3
COc1ccc(CN(C)C(=O)c2ccc(OCC(=O)Nc3cccc(C(F)(F)F)c3)c(OC)c2)cc1	16.0	15.8	30.8*	5.3	-12.1	-12.8
CC(C)N(C(=O)C1CC(=O)OC12CCCCC2)C(C)C (stereo not drawn)	1.4	4.6	29.5*	-0.9	20.9	9.7
O=C(Nc1ccccc1C(=O)N/N=C/c1ccco1)c1ccc(F)cc1	0.9	-21.8	20.7	-0.2	36.0*	9.3
O=c1[nH]cc(NCCNc2ncc(C(F)(F)F)cc2Cl)c(=O)[nH]1	1.6	4.6	0.6	0.1	11.4	-2.8
COc1ccc(C2=NOC(C(=O)NCc3ccc(F)cc3)C2)cc1 (stereo not drawn)	-0.1	0.0	9.7	0.7	0.5	-3.7
O=c1cc2oc3cc(O)c(O)cc3c(-c3ccccc3O)c-2cc1O	24.0	13.8	4.8	10.3	-9.9	-6.9
CCC(=O)Nc1cc(=O)[nH]c2nc(-c3ccc(Cl)cc3)nn12	-0.3	-9.4	2.4	3.7	6.0	12.6
O=C(/C=C/c1ccccc1)NC(NC(=S)Nc1ccc(Cl)cc1Cl)C(Cl)(Cl)Cl (stereo not drawn)	10.7	34.3*	8.8	1.2	-24.1	-18.7
CC(C#N)(Cc1ccccc1)Nc1ccccc1 (stereo not drawn)	4.2	5.3	-1.8	6.3	-0.7	-6.0
CCOC(=O)C1CCCN(Cc2nc3ccc([N+](=O)[O-])cc3c(=O)n2-c2ccc(OC)cc2OC)C1 (stereo not drawn)	6.2	2.2	9.7	29.2*	-24.0	-13.0
c1cc2c3c(cccc3c1)C(N1CCOCC1)=N2	0.6	12.0	-0.9	-5.1	-7.2	9.5
CCNC(=O)C1(C)CCCN(C(=O)c2ccc(C(F)(F)F)nc2C)C1 (stereo not drawn)	0.4	5.6	1.4	1.2	3.1	-4.5
CC(=O)Nc1ccc(/C=N/N2CCCCC2)cc1	1.0	-17.3	2.2	14.9	-11.2	19.8*
Cc1ccccc1Cn1nnc(C(=O)Nc2ccc3c(c2)OCCO3)c1N	4.2	2.9	-7.7	6.6	-4.3	6.9
Cc1ccc2c(C(=O)CN3CCCCC3)c(C)[nH]c2c1	1.2	1.9	-10.5	-4.7	8.2	2.4
CC1(C)C[C@H]2C3=CCC4[C@@]5(C)CC[C@H](O[C@@H]6O[C@H](C(=O)O)[C@@H](O)[C@H](O)[C@H]6O)[C@@](C)(CO)C5CC[C@@]4(C)[C@]3(C)C[C@H](O)[C@@]2(CO)[C@@H](O)[C@@H]1O (stereo partly drawn)	0.6	14.8	-0.9	0.3	11.5	-0.9
CC1CN(C)C(C)CC1OC(=O)C(c1ccccc1)c1ccccc1 (stereo not drawn)	0.6	68.4*	60.9*	-17.1	-14.8	-29.2
CCCOc1ccc(C(=O)NNC(=S)NC(=O)c2cccs2)cc1	109.7*	41.9*	63.2*	72.0*	-16.4	-16.8
